Laboratory results reported in article PMC11872064 (Drug Design, Development and Therapy, 2025).

Columns and labels:
OATP-1B1 = biological target: T1, OATP-1B1 (Homo sapiens, UniProt Q9Y6L6); assay: OATP-1B1 expressing oocytes, [3H]estrone sulfate uptake inhibition; assay type: cell-based; conditions: OATP-1B1 IC50, substrate [3H]estrone sulfate, value in nM
T1 sequence (Q9Y6L6 1-691): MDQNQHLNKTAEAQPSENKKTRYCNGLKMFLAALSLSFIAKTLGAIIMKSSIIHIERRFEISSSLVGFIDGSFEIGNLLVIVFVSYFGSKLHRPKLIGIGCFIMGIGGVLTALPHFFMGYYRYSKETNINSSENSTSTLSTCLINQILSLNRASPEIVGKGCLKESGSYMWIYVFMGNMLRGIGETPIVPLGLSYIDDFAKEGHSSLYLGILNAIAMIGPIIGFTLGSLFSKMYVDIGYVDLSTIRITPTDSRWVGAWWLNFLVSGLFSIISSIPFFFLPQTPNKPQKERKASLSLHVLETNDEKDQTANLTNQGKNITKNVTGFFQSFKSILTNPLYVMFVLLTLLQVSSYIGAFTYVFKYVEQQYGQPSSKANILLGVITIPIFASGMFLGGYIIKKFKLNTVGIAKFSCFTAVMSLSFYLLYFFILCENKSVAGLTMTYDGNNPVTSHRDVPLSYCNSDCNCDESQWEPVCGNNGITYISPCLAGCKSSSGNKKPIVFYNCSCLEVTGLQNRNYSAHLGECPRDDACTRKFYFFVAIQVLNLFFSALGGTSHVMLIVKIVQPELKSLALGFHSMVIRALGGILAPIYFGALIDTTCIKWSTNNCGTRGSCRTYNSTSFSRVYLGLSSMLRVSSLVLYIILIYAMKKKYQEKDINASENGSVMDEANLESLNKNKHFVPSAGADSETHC
Summary of the method: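 Xenopus laevis oocytes were defolliculated with collagenase, and stage IV–V oocytes were injected with 25 ng capped cRNA. They were kept 2–3 days at 18 ± 2 °C in ND96, pH 7.4. Uptake ran at room temperature in ND96 with test compound, using [3H]estrone sulfate for OATP1B1 and 2B1 and [3H]estradiol-17β-glucuronide for OATP1B3. Oocytes were washed in ice-cold ND96, solubilised in 5% SDS and counted by scintillation, with control-oocyte uptake subtracted.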

[1] = Rat pharmacokinetic study; assay type: in vivo; conditions: male, Sprague-Dawley, whole blood
Summary of the method: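 Adult male Sprague-Dawley rats (286 ± 12 g) were fasted 12–15 hr, n=5 per route. IV dosing was a bolus of about 300 µL over 30 sec into the orbital sinus under isoflurane, from aqueous 10% DMSO solution. Oral dosing was a CMC-formulated capsule, 19.6 mg/kg, followed by 500 µL water. Tail-vein blood was collected into K2EDTA from 0.083 to 24 hr (iv) or 0.5 to 30 hr (oral). Test compound was extracted with internal standard and quantified by LC/MS-MS (ESI−) against blood standard curves; LOQ 1.08 ng/mL.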

hOAT3 = biological target: T2, hOAT3 (Homo sapiens, UniProt Q8TCC7); assay: hOAT3 expressing oocytes, [14C]UA uptake inhibition; assay type: cell-based; conditions: inhibitor injected inside the oocyte
T2 sequence (Q8TCC7 1-542): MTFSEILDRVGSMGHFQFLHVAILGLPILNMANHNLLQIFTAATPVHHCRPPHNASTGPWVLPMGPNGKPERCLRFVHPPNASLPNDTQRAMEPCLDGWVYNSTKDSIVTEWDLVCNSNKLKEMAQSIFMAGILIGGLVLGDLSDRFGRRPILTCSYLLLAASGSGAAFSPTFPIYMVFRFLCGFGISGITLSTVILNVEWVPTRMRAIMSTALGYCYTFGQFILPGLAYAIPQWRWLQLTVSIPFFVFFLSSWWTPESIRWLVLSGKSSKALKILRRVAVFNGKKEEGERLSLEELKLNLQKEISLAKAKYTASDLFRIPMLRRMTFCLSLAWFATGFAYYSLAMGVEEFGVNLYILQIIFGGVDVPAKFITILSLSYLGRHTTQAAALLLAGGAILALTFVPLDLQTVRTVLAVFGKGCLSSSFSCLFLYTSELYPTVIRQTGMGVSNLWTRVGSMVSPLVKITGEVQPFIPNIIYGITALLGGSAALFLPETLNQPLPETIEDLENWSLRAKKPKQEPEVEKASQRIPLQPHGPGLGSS

hNPT4 = biological target: T3, hNPT4 (Homo sapiens, UniProt O00476); assay: hNPT4 expressing oocytes, [14C]UA uptake inhibition; assay type: cell-based; conditions: for [14C]UA uptake inhibition via hNPT4, inhibitor outside: inhibitor in uptake solution
T3 sequence (O00476 1-498 isoform O00476-2): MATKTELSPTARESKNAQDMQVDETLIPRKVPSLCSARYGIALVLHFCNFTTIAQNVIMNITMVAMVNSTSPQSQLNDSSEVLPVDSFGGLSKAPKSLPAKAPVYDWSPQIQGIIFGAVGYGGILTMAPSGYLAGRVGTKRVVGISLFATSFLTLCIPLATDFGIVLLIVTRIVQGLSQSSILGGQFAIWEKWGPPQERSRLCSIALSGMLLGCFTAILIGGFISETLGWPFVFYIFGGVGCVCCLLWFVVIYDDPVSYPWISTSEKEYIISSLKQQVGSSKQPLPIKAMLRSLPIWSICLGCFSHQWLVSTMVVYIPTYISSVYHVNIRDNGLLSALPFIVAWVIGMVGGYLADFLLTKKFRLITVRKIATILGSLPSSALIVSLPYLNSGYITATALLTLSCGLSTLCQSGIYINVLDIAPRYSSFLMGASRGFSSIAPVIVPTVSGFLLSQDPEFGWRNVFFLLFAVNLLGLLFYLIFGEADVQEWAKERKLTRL
Summary of the method: (§1)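 Xenopus oocytes were injected with 25 ng cRNA for hNPT4 or hOAT10 and held 2–3 days at 18 ± 2 °C. [14C]uric acid uptake was measured at room temperature in ND96. Inhibitor was either added to the uptake solution (outside) or injected into the oocyte (46 nL, inside); injected oocytes were washed and then incubated 60 min with substrate. Uptake was stopped with ice-cold washes, oocytes were SDS-solubilised and counted by scintillation, and results are mean ± S.D.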

hURAT1 = biological target: T4, hURAT1 (Homo sapiens, UniProt Q96S37); assay: hURAT1 expressing oocytes, [14C]UA uptake inhibition; assay type: cell-based
T4 sequence (Q96S37 1-553): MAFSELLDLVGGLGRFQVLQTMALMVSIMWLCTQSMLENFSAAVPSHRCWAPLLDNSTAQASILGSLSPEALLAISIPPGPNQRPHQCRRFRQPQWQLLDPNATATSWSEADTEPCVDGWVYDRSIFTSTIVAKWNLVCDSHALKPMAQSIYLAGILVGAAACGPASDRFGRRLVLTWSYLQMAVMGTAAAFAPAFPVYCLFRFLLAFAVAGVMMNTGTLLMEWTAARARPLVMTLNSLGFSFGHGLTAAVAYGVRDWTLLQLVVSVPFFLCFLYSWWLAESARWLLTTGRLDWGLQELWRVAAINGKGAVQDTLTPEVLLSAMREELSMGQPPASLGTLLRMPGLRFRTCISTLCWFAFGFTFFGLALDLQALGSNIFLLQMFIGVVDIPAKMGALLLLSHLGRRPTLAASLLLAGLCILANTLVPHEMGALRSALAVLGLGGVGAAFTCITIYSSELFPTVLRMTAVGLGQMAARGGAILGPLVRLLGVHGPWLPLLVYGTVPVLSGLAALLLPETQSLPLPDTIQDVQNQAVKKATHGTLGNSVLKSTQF

hOAT10 = hOAT10 (Homo sapiens, UniProt Q9Y226); assay: hOAT10 expressing oocytes, [14C]UA uptake inhibition; assay type: cell-based; conditions: for [14C]UA uptake inhibition via hOAT10, inhibitor inside: inhibitor injected inside the oocyte
Sequence of hOAT10 (Q9Y226 whole entry): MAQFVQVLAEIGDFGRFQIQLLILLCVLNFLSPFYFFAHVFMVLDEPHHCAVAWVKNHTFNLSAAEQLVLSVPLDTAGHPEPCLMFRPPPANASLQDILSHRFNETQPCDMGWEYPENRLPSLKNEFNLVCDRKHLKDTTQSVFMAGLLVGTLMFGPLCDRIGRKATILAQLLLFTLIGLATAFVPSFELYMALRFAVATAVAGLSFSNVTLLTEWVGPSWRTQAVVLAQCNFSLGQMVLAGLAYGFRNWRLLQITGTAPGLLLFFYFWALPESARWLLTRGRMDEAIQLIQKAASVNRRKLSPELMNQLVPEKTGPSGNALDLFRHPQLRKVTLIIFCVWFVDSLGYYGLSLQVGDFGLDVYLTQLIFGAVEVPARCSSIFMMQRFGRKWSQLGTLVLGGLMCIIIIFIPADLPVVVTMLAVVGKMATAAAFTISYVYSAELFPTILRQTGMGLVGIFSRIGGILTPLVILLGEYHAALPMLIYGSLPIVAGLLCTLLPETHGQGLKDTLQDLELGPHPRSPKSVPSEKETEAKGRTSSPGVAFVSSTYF
Summary of the method: as §1

hOAT1 = biological target: T5, hOAT1 (Homo sapiens, UniProt Q4U2R8); assay: hOAT1 expressing oocytes, [14C]UA uptake inhibition; assay type: cell-based; conditions: inhibitor injected inside the oocyte
T5 sequence (Q4U2R8 1-563): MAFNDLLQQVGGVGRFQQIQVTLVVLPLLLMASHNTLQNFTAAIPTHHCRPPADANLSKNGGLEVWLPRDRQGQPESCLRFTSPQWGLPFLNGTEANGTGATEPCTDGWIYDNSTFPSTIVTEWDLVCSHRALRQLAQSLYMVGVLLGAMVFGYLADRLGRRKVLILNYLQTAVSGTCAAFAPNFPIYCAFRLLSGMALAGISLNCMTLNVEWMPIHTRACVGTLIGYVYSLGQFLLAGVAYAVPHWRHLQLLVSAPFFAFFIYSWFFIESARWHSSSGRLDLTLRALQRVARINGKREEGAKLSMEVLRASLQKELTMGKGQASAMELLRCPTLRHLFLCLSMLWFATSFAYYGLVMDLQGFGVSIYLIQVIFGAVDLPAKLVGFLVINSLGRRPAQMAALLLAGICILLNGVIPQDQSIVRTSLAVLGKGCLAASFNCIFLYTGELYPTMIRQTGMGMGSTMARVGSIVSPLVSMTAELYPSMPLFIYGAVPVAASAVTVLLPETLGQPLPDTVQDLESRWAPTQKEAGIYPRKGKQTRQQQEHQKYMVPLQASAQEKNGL

| IC50 (OATP-1B1) | AUC(0-t) ([1]; iv, 0.43 mg/kg) | half-life ([1]; iv, 0.43 mg/kg, T1/2, rat, iv orbital sinus dosing 0.43 mg/Kg) | AUC(0-t) ([1]; po, 19.6 mg/kg) | Cmax ([1]; po, 19.6 mg/kg) | Tmax ([1]; po, 19.6 mg/kg) | [14C]UA uptake inhibition via hOAT3, inhibitor inside (hOAT3) | [14C]UA uptake inhibition via hNPT4, inhibitor outside (hNPT4) | [14C]UA uptake inhibition via hNPT4, inhibitor inside (hNPT4; inhibitor injected inside the oocyte) | Effect on Vmax for [14C]UA uptake (hURAT1; 0.1 µM benzbromarone, 0.3 µM 6-hydroxy benzbromarone in uptake solution) | [14C]UA uptake inhibition via hURAT1, inhibitor inside (hURAT1; inhibitor injected inside the oocyte, [14C]UA 10 µM) | 14C-uric acid transport via hOAT10, inhibitor outside (hOAT10; inhibitor in incubation media) | [14C]UA uptake inhibition via hOAT10, inhibitor outside (hOAT10; inhibitor in uptake solution) | [14C]UA uptake inhibition via hOAT10, inhibitor inside (hOAT10) | [14C]UA uptake inhibition via hOAT1, inhibitor inside (hOAT1) | Compound | [14C]UA uptake inhibition via hOAT10, inhibitor inside (hOAT10; listed as benzbromarone) |
| --- | --- | --- | --- | --- | --- | --- | --- | --- | --- | --- | --- | --- | --- | --- | --- | --- |
| 739 nM | 2090 ± 119 ng·h/mL | ~3 h | 60600 ± 7900 ng·h/mL | 6460 to 6470 ng/mL | 2 to 3 h | – | – | – | – | – | – | – | – | – | CCc1oc2cc(F)ccc2c1C(=O)c1cc(Br)c(O)c(Br)c1 [Compound 5, (3,5-dibromo-4-hydroxyphenyl)(2-ethyl-6-fluorobenzofuran-3-yl)methanone] | – |
| – | – | – | – | – | – | profound inhibition | dose-dependent inhibition | moderate inhibition | – | – | – | – | – | – | CCCN(CCC)S(=O)(=O)c1ccc(C(=O)O)cc1 [Compound 1, probenecid] | – |
| – | – | – | – | – | – | not readily inhibited | dose-dependent inhibition | – | reduced | did not produce a profound inhibition | roughly 50 % of control | dose-dependent effect | did not display this effect | not readily inhibited | CCc1oc2ccccc2c1C(=O)c1cc(Br)c(O)c(Br)c1 [Compound 2, benzbromarone] | did not produce a statistically different uptake as compared to control |
